In ChEMBL document CHEMBL1153797, “Prenylxanthones and a bicyclo[3.3.1]nona-2,6-diene derivative from the fungus Emericella rugulosa” (J Nat Prod, 2009) one finds IC50 and MIC data, which are given here for 15 molecules.

Converted amounts (≈) assume the structure as drawn. The source made the active and inactive calls. No cut-off for these calls is given here.

The nature of experiment [1]: Cytotoxicity against human BC1 cells by SRB assay. Format: functional, cell-based. A digest of the protocol:
(§1)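 Human cell lines were epidermoid carcinoma KB, breast cancer BC1 and small-cell lung cancer NCI-H187. Cytotoxicity was read by the Skehan colorimetric method, and IC50 was reported in µg/mL. Ellipticine served as the reference substance.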
For orientation: The SRB assay estimates cell density from bound dye.

In experiment [2] the test system is Plasmodium falciparum. In words: Antimalarial activity against multidrug-resistant Plasmodium falciparum K1 assessed as inhibition of [3H]hypoxanthine uptake by microculture radioisotope technique. Format: functional, organism-based. A digest of the protocol:
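In vitro culture of multidrug-resistant P. falciparum K1 parasites (Trager–Jensen method). Growth measured by [3H]-hypoxanthine uptake in a microculture radioisotope format. IC50 taken as the concentration giving 50% reduction in parasite growth. Artemisinin served as the reference standard.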

Experiment [3] deals with KB. Kind of experiment: Cytotoxicity against human KB cells by SRB assay. It counts as functional, cell-based. A digest of the protocol: as §1
Experiment [4] deals with NCI-H187. Kind of experiment: Cytotoxicity against human NCI-H187 cells by SRB assay. Format: functional, cell-based. A digest of the protocol: as §1
The subject of experiment [5] is Mycobacterium tuberculosis. In words: Antimycobacterial activity against Mycobacterium tuberculosis H37Ra by microplate Alamar blue assay. It counts as functional. A digest of the protocol: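 M. tuberculosis H37Ra tested by microplate Alamar Blue assay. Activity reported as MIC. Isoniazid and kanamycin sulfate were run as reference drugs.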
[6] abbreviates: Homo sapiens, BC1, read-out: IC50.
The mark [7] stands for this setting: Plasmodium falciparum, K1, read-out: IC50.
Where [8] appears, read: Homo sapiens, NCI-H187, read-out: IC50.

The term IC50 denotes the concentration at which inhibition is half-maximal. Usually MIC stands for the lowest concentration that inhibits growth of the organism.

With `C=C(C(=O)CC)[C@H]1[C@@]2(C)C=C(C)C[C@]1(C)C=C(C)[C@@H]2/C(C)=C\[C@@H]1C=CC(=O)C1` [RUGULOSONE], the IC50 in experiment [1] (setting [6]) came to 1.3 µg/mL (≈ 3.43 µM); in experiment [2] (setting [7]), 1.9 µg/mL (≈ 5.02 µM); in experiment [3] (Homo sapiens, KB, read-out: IC50), 2.6 µg/mL (≈ 6.87 µM); in experiment [4] (setting [8]) it was 1.3 µg/mL (≈ 3.43 µM). The molecule also registered a minimum inhibitory concentration (MIC) in experiment [5] of 12.5 µg/mL (≈ 33 µM).
On to `C=C(C)[C@H]1COc2c(C)cc3oc4c(CC(=O)C(C)C)ccc(O)c4c(=O)c3c2[C@@H]1O` [RUGULOXANTHONE B], for which the IC50 result in experiment [1] (bc1), in experiment [2], in experiment [3] (kb) and in experiment [4] (nci-h187) was “Not Active” throughout. For the same molecule, the MIC entry in experiment [5] is “inactive”.
In the case of `C=C(C)[C@H]1COc2c(C)cc3oc4c(CC(C)(C)C=O)ccc(O)c4c(=O)c3c2[C@@H]1O` [RUGULOXANTHONE A], the IC50 result in experiment [1] (bc1), in experiment [2], in experiment [3] (kb) and in experiment [4] (nci-h187) was “Not Active” in each case. For the same molecule, the MIC entry in experiment [5] was “inactive”.
For the molecule `C=C(C)[C@H]1COc2c(C)cc3oc4c(C[C@H](O)C(C)(C)OC)ccc(O)c4c(=O)c3c2[C@@H]1O` [TAJIXANTHONE METHANOATE], the IC50 result in experiment [1] (bc1), in experiment [2], in experiment [3] (kb) and in experiment [4] (nci-h187) was “Not Active” each time. Besides, the MIC entry in experiment [5] was “inactive”.
For the molecule `NNC(=O)c1ccncc1` [ISONIAZID], the lowest concentration to inhibit growth in experiment [5] (MIC) was 0.04 µg/mL (≈ 0.292 µM).
For `C=C(C)[C@H]1COc2c(C)cc3oc4c([C@H](OC)[C@@H]5OC5(C)C)ccc(O)c4c(=O)c3c2[C@@H]1O`, the IC50 result in experiment [1] (bc1), in experiment [2], in experiment [3] (kb) and in experiment [4] (nci-h187) was “Not Active” throughout. The MIC result in experiment [5] was “inactive”.
Regarding `Cc1c2ccncc2c(C)c2c1[nH]c1ccccc12` [ELLIPTECINE], the IC50 is 0.32 µg/mL (≈ 1.3 µM) in experiment [1] (setting [6]) and 0.26 µg/mL (≈ 1.06 µM) in experiment [4] (setting [8]).
Take `C=C(C)[C@@H]1COc2c(C)cc3oc4c(C[C@@H]5OC5(C)C)ccc(O)c4c(=O)c3c2[C@H]1O` [TAJIXANTHONE]: the IC50 result in experiment [1] (bc1), in experiment [2], in experiment [3] (kb) and in experiment [4] (nci-h187) was “Not Active” each time. Moreover, the MIC result in experiment [5] is “inactive”.
For `C=C(C)[C@H]1COc2c(C)cc3oc4c(CC=C(C)C)ccc(O)c4c(=O)c3c2[C@@H]1O` [SHAMIXANTHONE], the IC50 result in experiment [1] (bc1), in experiment [2], in experiment [3] (kb) and in experiment [4] (nci-h187) was “Not Active” each time. Further, the MIC result in experiment [5] was “inactive”.
As to `C[C@@H]1CC[C@H]2[C@@H](C)C(=O)O[C@@H]3O[C@@]4(C)CC[C@@H]1[C@]32OO4` [ARTEMISININ], in experiment [2] (setting [7]), the IC50 was 0.001 µg/mL (≈ 0.00354 µM).
In the case of `C=C(C)[C@H]1COc2c(C)cc3oc4c(C[C@H](O)C(C)(C)O)ccc(O)c4c(=O)c3c2[C@@H]1O.O` [TAJIXANTHONE HYDRATE], the IC50 result in experiment [1] (bc1), in experiment [2], in experiment [3] (kb) and in experiment [4] (nci-h187) was “Not Active” in each case. Further, the MIC result in experiment [5] was “inactive”.
As to `C=C(C)[C@H]1COc2c(C)cc3oc4c([C@@H](OC)[C@@H]5OC5(C)C)ccc(O)c4c(=O)c3c2[C@@H]1OC(C)=O`, the IC50 result in experiment [1] (bc1), in experiment [2], in experiment [3] (kb) and in experiment [4] (nci-h187) was “Not Active” throughout. In addition, the MIC result in experiment [5] was “inactive”.
Consider `C=C(C)[C@H](O)Cc1ccc(O)c2c(=O)c3c4c(c(C)cc3oc12)OC[C@H](C(=C)C)[C@H]4O` [RUGULOXANTHONE C], for which the IC50 entry in experiment [1] (bc1), in experiment [2], in experiment [3] (kb) and in experiment [4] (nci-h187) was “Not Active” each time. For the same molecule, the MIC result in experiment [5] is “inactive”.
Consider `C=C(C)[C@H]1COc2c(C)cc3oc4c(C[C@H](O)C(C)(C)OCC)ccc(O)c4c(=O)c3c2[C@@H]1O` [TAJIXANTHONE ETHANOATE], for which the IC50 result in experiment [1] (bc1), in experiment [2], in experiment [3] (kb) and in experiment [4] (nci-h187) was “Not Active” each time. Besides, the MIC result in experiment [5] is “inactive”.
Take `NC[C@H]1O[C@H](O[C@H]2[C@H](O)[C@@H](O[C@H]3O[C@H](CO)[C@@H](O)[C@H](N)[C@H]3O)[C@H](N)C[C@@H]2N)[C@H](O)[C@@H](O)[C@@H]1O.O=S(=O)(O)O` [KANAMYCIN SULFATE]: the MIC in experiment [5] worked out at 2 µg/mL.
